# Active and inactive are the calls of the source. No cut-off for these calls is given here.
# What was measured:
# [1] = target: geranylgeranyltransferase type-I (Rattus norvegicus, UniProt P53610+Q04631); assay: Inhibition of recombinant rat GGTase1 expressed in Escherichia coli using GGDP as substrate measured after 2 hrs by dansyl-GCVLS dye based fluorescence assay
# Summary of the method: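 Recombinant GGTase I 24 nM added to 50 mM HEPPSO, 5 mM TCEP-HCl containing 10 μM GGDP and 5 μM dansyl-GCVLS. Incubated 2 h at 30 °C with or without compound, with prenylation tracked as dansyl fluorescence increase (ex 340 / em 520 nm) over time. IC50 from Chou–Talalay curve fitting.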
# [2] = target: T1, Farnesyl pyrophosphate synthase (Homo sapiens, UniProt P14324); assay: Inhibition of recombinant FDPS (unknown origin) using GPP as substrate pretreated for 10 mins followed by substrate addition after 30 mins in presence of [14C]-IPP by liquid scintillation counting method
# T1 sequence (P14324 whole entry): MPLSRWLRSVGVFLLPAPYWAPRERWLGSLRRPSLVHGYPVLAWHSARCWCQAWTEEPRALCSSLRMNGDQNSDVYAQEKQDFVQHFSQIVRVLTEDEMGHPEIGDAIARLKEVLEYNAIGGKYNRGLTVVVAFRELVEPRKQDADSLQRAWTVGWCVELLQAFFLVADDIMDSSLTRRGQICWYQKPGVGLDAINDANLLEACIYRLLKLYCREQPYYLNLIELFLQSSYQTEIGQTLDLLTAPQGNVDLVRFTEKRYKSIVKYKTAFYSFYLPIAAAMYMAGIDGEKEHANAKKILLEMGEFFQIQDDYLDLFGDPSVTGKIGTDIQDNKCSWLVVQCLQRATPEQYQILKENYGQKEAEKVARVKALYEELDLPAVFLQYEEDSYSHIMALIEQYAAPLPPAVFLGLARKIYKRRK
# Summary of the method: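 Recombinant FDPS assayed by a previously described method, each concentration in duplicate, three independent experiments. IC50 derived from concentration-response curves by Chou–Talalay median-effect analysis.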
# [3] = target: T2, Geranylgeranyl transferase type I (Homo sapiens) (UniProt P49354+P53609); assay: Inhibition of GGTase1 in human RPMI8226 cells assessed as decrease in Rap1a geranylgeranylation at 0.5 uM after 48 hrs by Western blot method; type: cell-based
# Summary of the method: (§1)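 RPMI-8226 myeloma cells exposed 48 h to test compounds over a range of concentrations, lovastatin 10 μM as positive control. Whole-cell RIPA lysates with protease/phosphatase inhibitors, protein by BCA; equal protein run on SDS-PAGE and immunoblotted with antibody recognising only unmodified Rap1a, β-tubulin as loading control, HRP secondary with ECL detection.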
# Homo sapiens [4] = organism: Homo sapiens; assay: Inhibition of Rab GGTase2 in human RPMI8226 cells assessed as disruption of Rab6 geranylgeranylation at 1 to 10 uM after 48 hrs by western blot analysis; type: cell-based
# Summary of the method: (§2)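 Membrane-bound Rab6 measured in RPMI-8226 cells treated 48 h (lovastatin 10 μM positive control). Cells lysed with Triton X-114 and the detergent (membrane) fraction immunoblotted for Rab6, with calnexin as loading control. Densitometry gives Rab6/calnexin relative to untreated cells.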
# Homo sapiens [5] = organism: Homo sapiens; assay: Inhibition of Rab GGTase2 in human RPMI8226 cells assessed as decrease in Rab GTPase geranylgeranylation by measuring accumulation of intracellular lambda light chain at 0.1 to 50 uM after 48 hrs by ELISA; type: cell-based
# Summary of the method: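 Intracellular lambda light chain in RPMI-8226 cells after 48 h incubation with compounds (lovastatin 10 μM positive control). Quantified by human lambda light chain ELISA on whole-cell lysate and normalised to BCA total protein. Results given as percent of untreated control, mean + SD, n=3. Significance by unpaired two-tailed t-test, p < 0.05.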
# [6] = Inhibition of recombinant rat FTase using FDP as substrate measured after 1 hr by dansyl-GCVLS dye based fluorescence assay
# Summary of the method: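 Recombinant FTase 18 nM started reactions in 50 mM HEPPSO, 5 mM TCEP-HCl, 5 mM MgCl2 with 10 μM FDP and 5 μM dansyl-GCVLS, 30 °C for 1 h, with or without compound. Peptide prenylation followed as rise in dansyl fluorescence (ex 340 / em 520 nm) over time. IC50 by Chou–Talalay analysis.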
# [7] = target: T3, Geranylgeranyl pyrophosphate synthase (Homo sapiens, UniProt O95749); assay: Inhibition of recombinant GGDPS (unknown origin) using FPP as substrate pretreated for 10 mins followed by substrate addition after 30 mins in presence of [14C]-IPP by liquid scintillation counting analysis
# T3 sequence (O95749 whole entry): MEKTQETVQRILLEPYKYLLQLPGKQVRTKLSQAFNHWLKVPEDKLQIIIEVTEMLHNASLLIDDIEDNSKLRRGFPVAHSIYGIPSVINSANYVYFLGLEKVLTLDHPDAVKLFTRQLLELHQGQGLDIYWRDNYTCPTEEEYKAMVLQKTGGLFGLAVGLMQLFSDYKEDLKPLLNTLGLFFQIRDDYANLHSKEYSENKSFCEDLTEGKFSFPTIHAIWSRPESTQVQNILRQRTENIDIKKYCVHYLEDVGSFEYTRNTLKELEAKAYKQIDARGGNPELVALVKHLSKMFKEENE
# Summary of the method: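 Recombinant GGDPS from a commercial source; compounds tested in duplicate at multiple concentrations, three independent experiments. IC50 values from concentration-response curves by Chou–Talalay median-effect analysis.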
# [8] = target: T2, Geranylgeranyl transferase type I (Homo sapiens); assay: Inhibition of GGTase1 in human RPMI8226 cells assessed as decrease in Rap1a geranylgeranylation at 0.1 to 50 uM after 48 hrs by Western blot method; type: cell-based; summary of the method: as §1
# Homo sapiens [9] = organism: Homo sapiens; assay: Inhibition of Rab GGTase2 in human RPMI8226 cells assessed as decrease in Rab6 geranylgeranylation at 5 to 50 uM after 48 hrs by western blot analysis; type: cell-based; summary of the method: as §2
# Homo sapiens [10] = organism: Homo sapiens; assay: Inhibition of Rab GGTase2 in human RPMI8226 cells assessed as decrease in Rab6 geranylgeranylation after 48 hrs by western blot analysis; type: cell-based
# Summary of the method: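 RPMI-8226 cells, 48 h with varying compound concentrations, lovastatin 10 μM as control. Cells lysed with Triton X-114; detergent (membrane) fraction immunoblotted for Rab6 with calnexin loading control. Rab6 band densitometry normalised to calnexin, then to untreated cells (relative intensity).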
# [11] = target: T2, Geranylgeranyl transferase type I (Homo sapiens); assay: Inhibition of GGTase1 in human RPMI8226 cells assessed as decrease in Rap1a geranylgeranylation after 48 hrs by Western blot method; type: cell-based
# Summary of the method: as §1, with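 “varying compound” for “test compounds over a range of”, “Whole-cell lysate made in” for “Whole-cell”, “buffer” for “lysates”, “SDS-PAGE, blotted to PVDF, probed” for “SDS-PAGE and immunoblotted”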
# Homo sapiens [12] = organism: Homo sapiens; assay: Inhibition of Rab GGTase2 in human RPMI8226 cells assessed as decrease in Rab GTPase geranylgeranylation by measuring accumulation of intracellular lambda light chain after 48 hrs by ELISA; type: cell-based
# Summary of the method: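 RPMI-8226 cells treated 48 h with varying compound concentrations (lovastatin 10 μM control). Intracellular lambda light chain in whole-cell lysate quantified by human lambda ELISA, normalised to total protein (BCA), expressed as percent of untreated control; mean + SD, n=3; unpaired two-tailed t-test, p < 0.05.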
IC50 [1],IC50 [2],inhibition [3],IC50 [6],inhibition [8],SMILES,inhibition (Homo sapiens [4]),inhibition (Homo sapiens [5]),IC50 [7],inhibition (Homo sapiens [9]),INH (Homo sapiens [10]),INH [11],INH (Homo sapiens [12])
> 100 µM,29.8 µM,Active,> 100 µM,–,CC(C)=CCC/C(C)=C\CCCn1cc(CC(P(=O)(O)O)P(=O)(O)O)nn1,Active,Active,–,–,–,–,–
> 100 µM,> 100 µM,–,> 100 µM,Active,CC(C)=CCCCn1cc(CC(P(=O)(O)O)P(=O)(O)O)nn1,–,Active,3.6 µM,Active,–,–,–
–,–,–,–,–,CC(C)=CCC/C(C)=C/CCn1cc(CC(P(=O)(O)O)P(=O)(O)O)nn1,–,–,0.17 µM,–,0.09 µM,0.09 µM,0.09 µM
> 100 µM,33.3 µM,–,> 100 µM,Active,CC(C)=CCC/C(C)=C/CCCn1cc(CC(P(=O)(O)O)P(=O)(O)O)nn1,–,Active,–,Active,–,–,–

# — ChEMBL document CHEMBL4011604, “Bishomoisoprenoid triazole bisphosphonates as inhibitors of geranylgeranyl diphosphate synthase” (Bioorg Med Chem, 2017)
